UCH37 inh: human UCH37 deubiquitinating enzyme inhibition; purified proteasome/UCH37, Ub-AMC cleavage fluorescence; inhibition, % (no concentration beside the values); hit rate 0.33% among 330,000;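 active means mean inhibition over replicate wells above about 20%, limit read from the data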;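 further: 0% = compound-free wells with enzyme and 100% = wells lacking proteasome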
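system = Proteasome-associated human UCH37 deubiquitinase | amount = 0.15 nM proteasome as dispensed | medium = pH 7.4 Tris-HCl (50 mM) with ovalbumin, ATP-MgCl2, DTT | incubation = 30 min preincubation with enzyme, 25 min cleavage at room temperature | detection = AMC fluorescence 355/460 nm | read-out basis = percent inhibition | controls = no-proteasome and no-compound wells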
MEKK2wt PB1 HTS: raises or lowers MEK5 binding to wildtype human MEKK2 PB1 domain; bead flow cytometry, Alexa488-MEK5 binding to MEKK2 WT; actives lie on both sides; binding response (% of control), % at 10 µM; Q9Y2U5; AID 1531; hit rate 1.1% among 290,000; in the data active means binding response below about 67% or above about 130%
UBC13 polyUb: human UBC13 polyubiquitination inhibition; P61088; UBC13 polyubiquitin chain formation, TR-FRET; inhibition, % at 20 µM; hit rate 0.47% among 330,000; AID 485273; in the data active means inhibition above about 45%, passing the limit was not always enough
MEKK3 PB1 HTS: raises or lowers MEK5 binding to the human MEKK3 PB1 domain | Q99759 | bead-based flow cytometry, Alexa488-MEK5 binding to MEKK3; actives lie on both sides; 0 = blocked by unlabeled MEK5, 100 = vehicle | binding response (% of control), % at 10 µM | hit rate 1.4% among 290,000 | AID 1529;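 active means binding response more than 3 SD above or below the average of its plate-row segment, actives on both sides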;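 further: Alexa488 bead fluorescence after subtracting the streptavidin-only scavenger bead signal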
Apaf-1 inh: inhibitors of human Apaf-1 apoptosome. hit rate 0.71% among 330,000. inhibition, % at 20 µM. reconstituted apoptosome caspase-3 activity, DEVD-Rh110 fluorescence; active means inhibition of at least 40% at 20 µM;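 further: plate controls were DMSO wells for no effect and DEVD-CHO caspase inhibitor wells for full effect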
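Material: reconstituted apoptosome with Apaf-1, cytochrome c, caspase-9, procaspase-3, dATP; medium: pH 7.5 Hepes buffer with CHAPS, BSA, DTT; also added: cytochrome c and DEVD-Rh110 substrate; timing: 30 min plus 50 min, RT; signal: Rh110 fluorescence intensity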
MEKK2 mut-MEK5: signal of MEK5 binding to mutant human MEKK2 PB1 domain; bead flow cytometry, Alexa488-MEK5 binding to MEKK2 mutant; percent response, % at 10 µM; hit rate 0.35% among 290,000; AID 1530; in the data active means percent response above about 24%, passing the limit was not always enough
MEKK2wt confirm: raises or lowers MEK5 binding to wildtype human MEKK2, retest; shares compounds with MEKK3 PB1 HTS; bead flow cytometry, Alexa488-MEK5 binding to MEKK2 WT; actives lie on both sides; hit rate 2.4% among 5,900; binding response (% of control), % at 10 µM; in the data active means binding response below about 16% or above about 210%; inactive means in between
MEKK2mut-MEK5: signal of MEK5 binding to mutant human MEKK2, retest; shares compounds with MEKK3 PB1 HTS; bead flow cytometry, Alexa488-MEK5 binding to MEKK2 mutant; percent response, % at 10 µM; hit rate 2% among 5,900; AID 1893; in the data active means percent response mostly above about 71%, no sharp cut-off; inactive means mostly below about 38%;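 further: higher means compound restores mutant binding toward wildtype level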
MEKK3 confirm: MEKK3-MEK5 PB1 inhibition, single concentration confirmation; shares compounds with MEKK3 PB1 HTS; bead flow cytometry, Alexa488-MEK5 binding to MEKK3; active compounds read low; binding response (% of control), % at 10 µM; hit rate 1.8% among 5,900; AID 1894;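 active means binding response below 72% of control, or above a set upper limit, though filed actives all read lower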;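 further: 100% = DMSO only wells and 0% = binding blocked by excess unlabeled MEK5; lower values mean stronger disruption of MEK5 binding to MEKK3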
Numbers without * were called inactive; / = no result shown; ! = a repeat was not active; [ ] = another dose, or the depositor's remark. Most compounds without a hit are left out; they make up all but 3% or so of the library.

SMILES | UCH37 inh | MEKK2wt PB1 HTS | UBC13 polyUb | MEKK3 PB1 HTS | Apaf-1 inh | MEKK2 mut-MEK5 | MEKK2wt confirm | MEKK2mut-MEK5 | MEKK3 confirm
COc1ccc(OC)c(N(CC(=O)Nc2cccc3ccccc23)S(C)(=O)=O)c1 | 7 | / | 3 | / | 0 | / | / | / | /
COc1ccc(/C=N/NC(=S)NC2CCS(=O)(=O)C2)cc1OC (stereo not given) | / | 117 | -13 | 123* | 1 | 12 | 103 | -1 | 99
Cn1c(SCC(=O)NN=Cc2ccc([N+](=O)[O-])s2)nnc1-c1ccc(Cl)cc1 | 4 | / | / | / | / | / | / | / | /
Cc1cccc(C)c1NC(=S)N(C)CCc1ccccn1 | 0 | 103 | 0 | 129* | -5 | 0 | 105 | 1 | 101
Cc1ccc(C(=O)CC(C(=O)O)n2cnc([N+](=O)[O-])n2)cc1 (stereo not given) | 1 | 55 | -8 | 49*[inhibitor] | 10 | -14 | 106 | 2 | 104
CCn1ccnc1CNCc1ccc(OCC(O)CN(C)Cc2ccccc2)cc1 (stereo not given) | 4 | 138* | 1 | 102 | -12 | 34 | 118 | 23 | 104
COc1ccccc1CNC(=O)c1ccc(N2CCOCC2)c([N+](=O)[O-])c1 | 4 | 53 | -4 | 44*[inhibitor] | 2 | -19 | 104 | 3 | 110
COc1ccccc1NC(=O)CSc1nnc2ccc(-c3cccnc3)nn12 | 3 | 107 | -6 | 118 | 0 | 190* | 104 | 6 | 107
CN(c1ccc(C(=O)Nc2ccc(S(=O)(=O)N3CCCC3)cc2)cc1)S(C)(=O)=O | 1 | 92 | -1 | 102 | -6 | 1 | / | / | /
CS(=O)(=O)NN1C(=O)c2ccccc2NC1c1cc2ccccc2nc1Cl (stereo not given) | -4 | 108 | 4 | 132* | -4 | 0 | 83 | -14 | 79
O=c1c2cc(Cl)ccc2oc2nc3n(c(=O)c12)CCCS3 | 2 | 81 | -9 | 74*[inhibitor] | 2 | -9 | 102 | 4 | 102
Cc1cc(C)cc(NC(=O)COC(=O)c2cc(=O)[nH]c(=O)[nH]2)c1 | / | 106 | 35 | 104 | 3 | 3 | / | / | /
CCCCN1C(=O)/C(=C/C=C2\Oc3ccccc3N2CC)SC1=S | 6 | 35*[inhibitor] | / | 69*[inhibitor] | / | -13 | 40 | -38 | 79
COc1ccc(C(=O)Nc2nc3ccccc3c(=O)[nH]2)cc1 | 3 | 99 | 14 | 95 | -14 | 2 | / | / | /
COc1cccc(C(=O)N2CCN(Cc3ccco3)CC2)c1OC | 3 | 110 | -1 | 104 | 1 | 5 | / | / | /
CCN(CC)CCNC(=S)Nc1ccc2nc(N3CCCC3)cc(C)c2c1 | -20 | 103 | -12 | 112 | 12 | -2 | / | / | /
CCOC(=O)c1c(-c2ccccc2)c(C(C)=O)c(=O)n(C)c1C | 4 | 100 | -4 | 102 | -2 | 3 | / | / | /
CC1=NN(c2cccc(F)c2)C(=O)/C1=C/c1ccc(N(C)C)cc1 | 2 | 99 | -102 | 99 | 7 | 1 | / | / | /
CC(=NNC(=O)c1cccc(S(=O)(=O)N2CCCC2)c1)c1ccccc1 | 3 | / | 0 | / | -1 | / | / | / | /
COc1cccc(Nc2nc3ccccc3n3nnnc23)c1 | -58 | 3.0*[inhibitor] | 4 | 2.0*[inhibitor] | 20 | -14 | 104 | -1 | 100
Cc1csc(-c2cnn(-c3ccccc3)c2NC(=O)c2ccccc2)n1 | 4 | 1.0*[inhibitor] | 0 | 1.0*[inhibitor] | 9 | -21 | 103 | 2 | 105
Cc1ccc(CCNC(=O)C2CCN(S(=O)(=O)c3cccc4nsnc34)CC2)cc1 | 4 | 99 | 4 | 105 | 0 | 1 | / | / | /
COCCn1nnnc1C(c1ccccc1OC)N1CCN(c2ccccc2F)CC1 (stereo not given) | 0 | 104 | -2 | 107 | 6 | 8 | / | / | /
CN(Cc1ccccc1)C(=O)COC(=O)c1cc(Cl)nc(Cl)c1 | 2 | 101 | -5 | 95 | -6 | -2 | / | / | /
NS(=O)(=O)c1ccc(CCNCc2cc(Cl)ccc2OCc2ccccc2)cc1 | 3 | 144* | 17 | 108 | 12 | 6 | 135 | 20 | 106
SMILES | UCH37 inh | MEKK2wt PB1 HTS | UBC13 polyUb | MEKK3 PB1 HTS | Apaf-1 inh | MEKK2 mut-MEK5 | MEKK2wt confirm | MEKK2mut-MEK5 | MEKK3 confirm
O=c1c(/C=C(\O)c2ccccc2)nc2ccccc2n1-c1ccccc1 | -3 | 58*[inhibitor] | -11 | 81*[inhibitor] | 25 | -19 | 66 | -18 | 85
Cc1ccc(/C=N/NS(=O)(=O)c2ccc([N+](=O)[O-])cc2)o1 | / | 106 | 0 | 134* | -1 | 1 | 107 | 4 | 101
C#CCOCCOCCOCCNc1nc(N2CCN(C(=O)[C@H](CCC(=O)O)n3cc(C(N)Cc4ccc(O)cc4)nn3)CC2)nc(N2CCN(C(=O)[C@H](Cc3cc4ccccc4[nH]3)n3cc(C(N)[C@H](C)CC)nn3)CC2)n1 (stereo not given in full) | 5 | 153* | 13 | 112 | 7 | 38 | 134 | 20 | 102
O=C(CCCn1c(=O)[nH]c2ccsc2c1=O)Nc1ccc(F)cc1 | 5 | 68 | 8 | 54*[inhibitor] | -18 | 1 | 97 | 3 | 98
Cc1cccc(CN2C(=O)/C(=C\c3ccc(C(=O)NCCN4CCOCC4)cc3)Sc3ccccc32)c1 | -33 | 130 | 27 | 107 | 16 | 9 | / | / | /
c1ccc2[nH]c(-c3ccncc3)nc2c1 | -27 | 46*![inhibitor] | 9 | 42*![inhibitor] | 1 | -13 | 106 | 12 | 108
Cc1ccc(C(=O)NN2C(=O)C3C4c5ccccc5C(c5ccccc54)[C@@H]3C2=O)cc1 (stereo not given in full) | 3 | 95 | -13 | 99 | 6 | 3 | / | / | /
COc1ccccc1CCc1nnc(CCC(=O)NC(C)Cn2nc(C)cc2C)o1 (stereo not given) | 2 | 50 | -2 | 37*[inhibitor] | -1 | -18 | 104 | 4 | 107
Cc1cc(C)n(Cc2ccc(C(=O)O)cc2)n1 | -3 | 109 | 6 | 103 | -13 | 5 | / | / | /
COc1cccc(N/C(C)=C/C(=O)c2ccc(Br)cc2)c1 | -5 | 95 | -2 | 95 | 20 | 2 | / | / | /
CCOc1cc(CNC(C)(C)CO)cc(Br)c1OCc1ccc(Cl)cc1Cl | 3 | 262* | 39 | 117 | 5 | 75* | 202 | 67 | 116
Cc1cc(C)cc(Oc2ccccc2CO)c1 | / | 99 | / | 103 | / | -1 | / | / | /
